Assay results: paper PMC3606642 (Journal of natural products, 2012)
“Also recorded” adds a separate entry of the source.

Test system: heat shock protein 70 (HSP70)
Test: Western blot analysis of HSP70 expression in U251 cells
Assay type: cell-based, human
Details: for HSP70 total cell expression (western blot): 5 μM, 24 h post-treatment; for Stress response (heat shock effect and oxidative stress effect) following treatment: effect abrogated by N-acetyl-cysteine
Outline: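 U251 glioblastoma cells were grown in DMEM with 10% FBS and 1% penicillin/streptomycin at 37 °C and 5% CO2, plated sub-confluent and grown overnight. They were treated with test compound at 0, 0.1, 0.5, 1 and 5 μM for 24 h. Lysate proteins were quantified, run on SDS–PAGE, transferred to nitrocellulose and probed with anti-HSP70 (1:1000), with actin (1:50,000) as loading control and HRP secondaries (1:5000).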

Row | Structure (SMILES) | HSP70 total cell expression (western blot) | Stress response (heat shock effect and oxidative stress effect) following treatment
1 | C=C1C(=O)O[C@@H]2C[C@]1(C)OC[C@H]2[C@H]1CC[C@H]2[C@@H]3CC=C4CC=CC(=O)[C@]4(C)[C@H]3C[C@@H](O)[C@]12C [Compound 2, (20R,22R,24R)-21,24-epoxy-12β-hydroxy-1-oxowitha-2,25,25(27)-trienolide] | upregulation was observed; also recorded: markedly upregulated | observed
2 | C=C1C(=O)O[C@@H]2C[C@]1(C)OC[C@H]2[C@H]1CC[C@H]2[C@@H]3CC=C4CC=CC(=O)[C@]4(C)[C@H]3CC[C@]12C [Compound 3, withametelin] | upregulation was observed; also recorded: markedly upregulated | observed
3 | C=C1C(=O)O[C@@H]2C[C@]1(C)OC[C@H]2[C@H]1CC[C@H]2[C@@H]3C[C@@H](O)[C@@]4(O)CC=CC(=O)[C@]4(C)[C@H]3CC[C@]12C [Compound 4, withametelin O] |  | do not exhibit this stress response
4 | C=C1C(=O)O[C@@H]2C[C@@]1(C)OC[C@H]2[C@H]1CC[C@H]2[C@@H]3C[C@@H](O)[C@@]45C[C@H]4CC(=O)[C@]5(C)[C@H]3CC[C@]12C [Compound 1, (20R,22R,24R)-21,24-epoxy-3α,5α-cyclo-1-oxowitha-25(27)-enolide] |  | do not exhibit this stress response
5 | C=C1C(=O)O[C@@H]2C[C@]1(C)OC[C@H]2[C@H]1CC[C@H]2[C@@H]3C[C@H]4O[C@]45CC=CC(=O)[C@]5(C)[C@H]3CC[C@]12C [Compound 5, withametelin F] | upregulation was observed; also recorded: markedly upregulated | observed
